# Mdm2-MdmX inh: inhibitors of human Mdm2-MdmX association, primary screen, cell-based, luminescence, split luciferase, SaOS-2, uHTS; Protein Mdm4 (Homo sapiens) + E3 ubiquitin-protein ligase Mdm2 (Homo sapiens), …; actives 3% (n = 330,000); AID 485346, 2010; inhibition, % at 8 µM; SaOS-2 split-luciferase Mdm2/MdmX complementation;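 active = inhibition of at least 50% at 8 µM in the primary screen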
# UPR XBP1 act: activators of adaptive XBP1 UPR arm, primary screen, cell-based, CHO-XBP1 luciferase reporter, luminescence, uHTS | IRE1-XBP1 UPR activation; percent of tunicamycin response, DMSO as zero | activation, % at 20 µM | actives 0.33% (n = 330,000);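 active = versus positive control, 20 µM dose yields 30% or more activation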;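 also: 100% = tunicamycin at 10 µg/mL and 0% = DMSO only wells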
#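 Material: CHO-XBP1 cells stably carrying IRE1-XBP1-driven luciferase reporter | Medium: F12 with 10% serum | Compound dosing: 20 µM single concentration, DMSO 1% | Incubation: Overnight seeding at 37 °C, 6 h compound treatment at 37 °C | Detection: Steady-Glo luminescence read | Read-out basis: % activation of reporter signal versus tunicamycin and DMSO controls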
# MDM2 E3 inh: MDM2-luciferase reporter signal enhancers, primary screen, MDM2 E3 ligase inhibitor project, cell-based, luminescence, 1536-well; E3 ubiquitin-protein ligase Mdm2 (Homo sapiens), Q00987; cell-based MDM2 ubiquitination luciferase reporter, 2 h; 0 = plate control, 100 = twice control, blank-subtracted; signal enhancement, % at 5 µM; actives 0.11% (n = 210,000);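 active = signal enhancement of 30% or more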;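 also: luminescence tracks abundance of the self-degrading MDM2-luciferase fusion protein; higher signal means inhibition of MDM2 E3 ligase activity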
# Target sequence (Q00987 whole entry, looked up, the tested form may be a part): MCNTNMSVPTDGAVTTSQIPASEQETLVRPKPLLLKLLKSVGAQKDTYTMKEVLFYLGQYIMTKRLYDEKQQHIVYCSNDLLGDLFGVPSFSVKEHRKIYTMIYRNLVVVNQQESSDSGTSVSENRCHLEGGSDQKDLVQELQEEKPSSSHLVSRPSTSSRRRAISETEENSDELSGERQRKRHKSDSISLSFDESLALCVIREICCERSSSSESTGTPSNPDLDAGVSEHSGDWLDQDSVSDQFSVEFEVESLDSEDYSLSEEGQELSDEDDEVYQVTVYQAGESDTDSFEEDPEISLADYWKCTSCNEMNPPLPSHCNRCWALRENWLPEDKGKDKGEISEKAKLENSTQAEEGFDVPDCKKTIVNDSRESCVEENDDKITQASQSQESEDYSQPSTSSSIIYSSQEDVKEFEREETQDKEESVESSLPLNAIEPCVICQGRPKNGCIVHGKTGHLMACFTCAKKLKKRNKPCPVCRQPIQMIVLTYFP
#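 Assay system: stable mammalian line carrying autodegrading MDM2–luciferase fusion reporter; Input: 2000 cells in each well; Compound dosing: single-point 5 µM; Schedule: 2 h compound exposure at 37 °C; Signal: SteadyLite luciferase luminescence after 15 min room-temperature reagent incubation; Evaluation: % luminescence enhancement versus blank-corrected plate control mean; Benchmarks: plate controls and plate blanks.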
# Dynein cargo inh: inhibitors of GR-EGFP nuclear translocation, primary screen, dynein cargo transport inhibitor project, imaging, high-content, 3617.4 mouse cells | z-score, hits read low | test concentration mostly 20 µM; stimulated with dexamethasone, 1 µM; active compounds read low | actives 0.47% (n = 220,000) | AID 1381, 2008;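 active = plate z-score of nuclear minus cytoplasmic receptor signal below a set negative limit, without overly bright fluorescence or cell loss, cut at about -3.5 in these data, passing the limit was not always enough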;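 also: z-score of nuclear minus cytoplasmic ring GR-EGFP intensity difference per well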
#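 Also added: dexamethasone, 1.0 µM final. Medium: tet-free, stripped-serum medium. Detection: fixed, Hoechst-stained cells imaged at 10x for EGFP. Read-out: nuclear-to-cytoplasmic GR-EGFP distribution per well. Times: induction 48 h, compound 1 h, agonist 30 min.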
# UPR CHOP act: activators of apoptotic CHOP UPR arm, primary screen, cell-based, CHO-CHOP luciferase reporter, luminescence, uHTS; UPR activation; percent of tunicamycin response over DMSO baseline; actives 0.34% (n = 330,000); activation, % at 10 µM;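 active = at 10 µM dose, activation of 40% or more, normalized to positive control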;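 also: 100% = tunicamycin at 10 µg/mL and 0% = DMSO alone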
#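 Material: CHO-CHOP cells, stable luciferase reporter of PERK-eIF2a-CHOP signalling; quantity: 500 reporter cells seeded per well; buffer or medium: F12 medium containing 10% fetal bovine serum; compound: one dose, 10 µM in 0.5% DMSO; incubation: 6 h compound treatment, 37 °C; measured by: Steady-Glo luciferase luminescence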
# B2AR ag: beta2AR agonists driving receptor internalization, primary screen, cell-based, FAP fluorogen, flow cytometry | Am2.2-beta2AR cells | response, % (concentration not given with the values) | actives 0.43% (n = 340,000) | Beta-2 adrenergic receptor (Homo sapiens), P07550 | AID 504454, 2011;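 active = response above a set limit, near 3 SD of response in nonfluorescent compounds, cut at about 42% in these data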
# Mdm2 MdmX conf: Mdm2-MdmX complex disruptors, retested hits, confirmation, luminescence, single concentration; shares compounds with Mdm2-MdmX inh; Mdm2-MdmX binding, luminescent assay; inhibition, % at 8 µM; actives 55% (n = 10,000); AID 489028, 2010; in the data active = inhibition above about 40%
# Full FLuc ctr: full-length luciferase signal inhibition, confirmation, counter-screen for Mdm2/MdmX interaction inhibitor project, cell-based, single concentration, SaOS-2 | shares compounds with Mdm2-MdmX inh | SaOS-2 full-length luciferase counterscreen, luminescence | inhibition, % at 8 µM | actives 77% (n = 6,200) | AID 504607, 2011;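 active = mean inhibition at 8 µM reaching about 37%, which flags the compound as non-specific, limit read from the data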;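 also: p53-null SaOS-2 cells with luciferase driven by a doxycycline-inducible promoter; compound on cells about two nights before reading with doxycycline added after day one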
# Active calls of the source: *; x = no result shown. In the library only some 3.7% were active in any assay of this set; here they are far more common.
SMILES,Mdm2-MdmX inh,UPR XBP1 act,MDM2 E3 inh,Dynein cargo inh,UPR CHOP act,B2AR ag,Mdm2 MdmX conf,Full FLuc ctr
CCN1C(=O)C(O)(C2COC(C)(C)CC2=O)c2cc(Br)ccc21 (centres undefined),55*,9,-9,-0.015,0,-3,52*,68*
O=C(NNC(=O)c1ccccc1OCc1ccc(F)cc1)c1ccccc1O,69*,0,x,x,1,-8,73*,31
CC(NCC(O)COc1ccc2ccccc2c1)c1ccccc1 (centres undefined),34,13,x,x,-1,17,x,x
CCSc1nsc(NC(=O)Nc2cccc(F)c2)n1,94*,3,x,x,9,18,88*,26
CC(C)=C1SC(N2CCN(c3ccc(C)cc3)CC2)=NC1=O,-9,-5,5,-0.1,0,1,x,x
CC(C)C[C@H](NC(=O)c1nc[nH]c1C(=O)NC(c1ccccc1)c1ccccc1)C(=O)OC(C)(C)C,89*,2,x,-0.63,16,13,2,x
O=C(OCc1ccc(Br)cc1F)c1cc2ccccc2oc1=O,7,-1,x,x,0,10,x,x
CC(=O)Nc1nc(-c2ccc3c(c2)CCN3C(=O)C2CC2)c(C)s1,95*,-4,x,x,6,-13,93*,51*
CSc1cccc(NC(=S)N(CCCN2CCCC2)Cc2cccn2Cc2ccc(Cl)cc2)c1,73*,17,-8,-0.43,3,33,44*,63*
COc1cc(CN2CCC(C(=O)NCC(C)(C)CN(C)C)CC2)ccc1OCc1ccccc1,92*,-3,x,x,1,6,80*,71*
COc1ccc(C2/C(=C(/O)c3ccc4c(c3)CC(C)O4)C(=O)C(=O)N2CCN2CCOCC2)cc1OC (centres undefined),18,-1,x,x,-1,-5,x,x
Cc1ccccc1NC1=C/C(=N\S(=O)(=O)c2cccs2)c2ccccc2C1=O,73*,-6,x,-0.87,-5,26,100*,51*
O=C1CCN(Cc2ccccc2)C=C1c1ccc(Br)cc1,-8,2,x,x,2,-1,x,x
COc1ccc(NC(=O)C/C(C)=N/NC(=O)COc2ccc(OC)cc2)cc1,13,-4,x,x,1,4,x,x
CN1CCN(CC(O)Cn2c3ccccc3c3ccccc32)CC1 (centres undefined),29,-5,x,x,0,4,x,x
COc1ccc2nc(NC(=O)CSc3nc(SC)ns3)sc2c1,19,3,-9,0.26,1,9,x,x
C[C@H](CO)N1C[C@H](C)[C@@H](CN(C)C(=O)NC2CCCCC2)Oc2ccc(NS(C)(=O)=O)cc2C1=O,5,0,x,x,2,1,x,x
COc1cc(OC)cc(C(=O)Nc2ccc3c(c2)CCCN3C(=O)c2cccs2)c1,78*,-3,x,x,2,14,60*,86*
CCN1CCN(Cc2nc3c(c(=O)[nH]c(=O)n3C)n2Cc2ccccc2Cl)CC1,-14,-1,x,1.8,-1,-4,x,x
O=C(CCCCN1CCCCC1)c1ccccc1,7,1,x,x,2,0,x,x
O=C(OCc1ccccc1)N(CCCCN(CCCNCc1ccccc1)C(=O)OCc1ccccc1)CCCNCc1ccccc1,x,x,x,x,x,40,x,x
CN(C)CCCNC(=O)CC1C[C@H](C(=O)N2CCOCC2)[C@@]2(CCC3CCCC3)c3[nH]c4ccccc4c3CCN2C1=O (some centres undefined),36,-2,x,x,2,6,x,x
COc1cccc(CN(Cc2ccccc2F)S(=O)(=O)c2ccc(S(=O)(=O)NCc3ccccc3)cc2)c1,52*,0,-5,-0.92,0,2,34,x
Cc1nc2ccc(NC(=O)c3nn(CC(C)C)c(=O)c4ccccc34)cc2s1,77*,0,x,0.13,1,-5,86*,51*
CCOc1ccc(Nc2nnc(SCc3nc4ccccc4c(=O)[nH]3)s2)cc1,63*,3,x,2.7,1,-3,23,x
SMILES,Mdm2-MdmX inh,UPR XBP1 act,MDM2 E3 inh,Dynein cargo inh,UPR CHOP act,B2AR ag,Mdm2 MdmX conf,Full FLuc ctr
Cc1ccc2nc(NC(=O)/C=C/c3ccc4c(c3)OCO4)sc2c1,78*,7,-11,0.54,12,27,22,x
O=[N+]([O-])c1ccc(-c2nc(NCc3ccccc3)c3ccccc3n2)cc1,60*,-2,-22,-0.022,2,2,-5,x
FC(F)(F)c1ccc(-c2noc(CN3CCCN(C4CCCCC4)CC3)n2)cc1,28,3,-13,-1.1,-1,-4,x,x
CCN(CC)CCNC(=O)CCc1c(C)nc2c(c(C)nn2-c2ccc(C)c(C)c2)c1C,58*,-2,x,x,1,14,44*,48*
O=C(NC1(Cc2ccccc2)CCN(CCCc2ccccc2)C1=O)c1ccccc1 (centres undefined),64*,-1,x,x,2,26,54*,40*
COc1ccc(-c2sc3cc(OC)c(OC)cc3c2-c2ccc(O)cc2)cc1,53*,6,x,x,0,19,32,x
Cc1cc(C(=O)CN2C(=O)C(=O)N(Cc3ccccc3)C2=O)c(C)n1Cc1ccccc1,31,-2,x,x,-1,12,x,x
Cn1nnnc1Sc1c(Cl)cccc1[N+](=O)[O-],14,-2,-16,2.6,-3,-3,x,x
COc1ccc(NC(=O)CN2C(=O)COc3ccc(S(=O)(=O)N4CCCCCC4)cc32)cc1,20,-4,x,x,-2,0,x,x
C=CCN1C(=O)C(CC(=O)Nc2ccc(OCCC)cc2)N(CCCN2CCN(Cc3ccccc3)CC2)C1=S (centres undefined),80*,7,-2,0.011,4,35,38,75*

# Compound activity: PubChem, several laboratories
